Series [1] can be described thus: Metabolic stability in human microsomes assessed as compound remaining at 5 uM incubated for 30 mins by UPLC-MS/MS analysis. Type of series: ADME, Microsome. The conditions noted are these: for Stability: 0.5 h, 5 µM. The method, boiled down: (§1)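 Compound at 5 µM incubated with 0.5 mg/mL male liver microsomes in potassium phosphate buffer, started with 1 mM NADPH (CYP phase I). Aliquots quenched in cold acetonitrile containing tolbutamide, centrifuged at 4 °C, supernatant analysed by LC-MS. Results given as % parent remaining relative to time 0; mean of at least two experiments; diclofenac as control.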

Series [2] can be described thus: Metabolic stability in mouse microsomes assessed as compound remaining at 5 uM incubated for 30 mins by UPLC-MS/MS analysis. Type of series: ADME, Microsome. The conditions noted are these: for remaining at 0.5 h, 5 µM: read-out: Stability; for Stability: 0.5 h, 5 µM. The method, boiled down: as §1
The test system of the next series is Trypanosoma brucei. The experiment in a line: Antitrypanosomal activity against Trypanosoma brucei Squib 427 assessed as reduction in parasite growth incubated for 72 hrs by resazurin dye based fluorimetric analysis. Type of series: functional, organism-based. As to conditions: Squib 427, 72 h. In general terms: Alamar Blue is a resazurin reagent that responds to reducing activity.

The target in series [3] is 3',5'-cyclic-AMP phosphodiesterase 4D (Homo sapiens, UniProt Q08499). Description: Inhibition of human PDE4D2 expressed in Escherichia coli BL21 (DE3) using cAMP as substrate by PDELight HTS cAMP phosphodiesterase Kit based. The method, boiled down:
(§2)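 Recombinant catalytic domains, His-tag purified, then ion exchange and size exclusion, were tested with the PDELight HTS cAMP kit in stimulation buffer (50 mM Hepes, 100 mM NaCl, 10 mM MgCl2, 0.5 mM EDTA, 0.05 mg/ml BSA, pH 7.5). Dose-response curves gave Ki, expressed as pKi = −log10(Ki ÷ 1000000).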

For series [4], the target named is T1, Class 1 phosphodiesterase PDEB1 (Trypanosoma brucei, UniProt Q8WQX9).
T1 sequence (Q8WQX9 whole entry): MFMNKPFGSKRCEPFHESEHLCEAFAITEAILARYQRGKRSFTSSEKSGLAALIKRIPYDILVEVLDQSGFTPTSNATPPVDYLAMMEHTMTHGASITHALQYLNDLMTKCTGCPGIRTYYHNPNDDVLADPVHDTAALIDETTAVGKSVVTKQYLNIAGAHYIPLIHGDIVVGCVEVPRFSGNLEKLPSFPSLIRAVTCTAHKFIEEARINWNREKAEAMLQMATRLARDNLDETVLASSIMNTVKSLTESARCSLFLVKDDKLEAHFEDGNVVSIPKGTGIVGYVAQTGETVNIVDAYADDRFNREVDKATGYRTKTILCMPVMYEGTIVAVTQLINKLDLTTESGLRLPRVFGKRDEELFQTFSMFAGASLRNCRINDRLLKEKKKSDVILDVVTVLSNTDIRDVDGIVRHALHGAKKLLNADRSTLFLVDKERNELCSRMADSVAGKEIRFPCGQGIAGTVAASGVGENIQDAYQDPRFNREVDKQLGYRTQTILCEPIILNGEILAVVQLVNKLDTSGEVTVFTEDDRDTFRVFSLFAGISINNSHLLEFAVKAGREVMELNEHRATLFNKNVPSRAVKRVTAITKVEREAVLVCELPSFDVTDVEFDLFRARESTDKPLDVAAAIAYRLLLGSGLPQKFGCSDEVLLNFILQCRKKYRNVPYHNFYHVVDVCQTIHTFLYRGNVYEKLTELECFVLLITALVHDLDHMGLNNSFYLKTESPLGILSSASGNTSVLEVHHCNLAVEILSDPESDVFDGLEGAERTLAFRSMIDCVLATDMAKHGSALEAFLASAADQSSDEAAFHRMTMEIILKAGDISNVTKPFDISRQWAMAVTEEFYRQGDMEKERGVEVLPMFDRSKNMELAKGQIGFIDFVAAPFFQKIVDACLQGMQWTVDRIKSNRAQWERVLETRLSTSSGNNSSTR
The experiment in a line: Inhibition of Trypanosoma brucei PDEB1 (565 to 918 residues) expressed in Escherichia coli BL21 (DE3) using cAMP as substrate by PDELight HTS cAMP phosphodiesterase Kit based. The method, boiled down:
as §2

Series [5] is described as follows: Cytotoxicity against human MRC5 SV2 cells assessed as reduction in cell viability incubated for 72 hrs by resazurin dye based fluorimetric assay. The conditions noted are these: MRC-5 SV2, 72 h. The method, boiled down:
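MRC-5 SV2 fibroblasts grown in Earl's MEM with 5% FBSi, L-glutamine and bicarbonate; 1×10^4 cells/well treated 72 h at 37 °C, 5% CO2; resazurin viability read fluorimetrically (ex 550, em 590 nm). Five 4-fold dilutions from a 64 µM top concentration; IC50 derived from % viability reduction vs untreated wells; tamoxifen as reference.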

12 compounds from ChEMBL document CHEMBL4402584, “Lead Optimization of Phthalazinone Phosphodiesterase Inhibitors as Novel Antitrypanosomal Compounds” (J Med Chem, 2020) can be followed below.

As a reminder, the IC50 is the concentration needed to halve the response being measured. As a reminder, the Ki is the equilibrium dissociation constant of an inhibitor or competing ligand from its target. Read a high Ki as lower affinity.

Chain of 3',5'-cyclic-AMP phosphodiesterase 4D (Q08499 whole entry, the tested form may be a part): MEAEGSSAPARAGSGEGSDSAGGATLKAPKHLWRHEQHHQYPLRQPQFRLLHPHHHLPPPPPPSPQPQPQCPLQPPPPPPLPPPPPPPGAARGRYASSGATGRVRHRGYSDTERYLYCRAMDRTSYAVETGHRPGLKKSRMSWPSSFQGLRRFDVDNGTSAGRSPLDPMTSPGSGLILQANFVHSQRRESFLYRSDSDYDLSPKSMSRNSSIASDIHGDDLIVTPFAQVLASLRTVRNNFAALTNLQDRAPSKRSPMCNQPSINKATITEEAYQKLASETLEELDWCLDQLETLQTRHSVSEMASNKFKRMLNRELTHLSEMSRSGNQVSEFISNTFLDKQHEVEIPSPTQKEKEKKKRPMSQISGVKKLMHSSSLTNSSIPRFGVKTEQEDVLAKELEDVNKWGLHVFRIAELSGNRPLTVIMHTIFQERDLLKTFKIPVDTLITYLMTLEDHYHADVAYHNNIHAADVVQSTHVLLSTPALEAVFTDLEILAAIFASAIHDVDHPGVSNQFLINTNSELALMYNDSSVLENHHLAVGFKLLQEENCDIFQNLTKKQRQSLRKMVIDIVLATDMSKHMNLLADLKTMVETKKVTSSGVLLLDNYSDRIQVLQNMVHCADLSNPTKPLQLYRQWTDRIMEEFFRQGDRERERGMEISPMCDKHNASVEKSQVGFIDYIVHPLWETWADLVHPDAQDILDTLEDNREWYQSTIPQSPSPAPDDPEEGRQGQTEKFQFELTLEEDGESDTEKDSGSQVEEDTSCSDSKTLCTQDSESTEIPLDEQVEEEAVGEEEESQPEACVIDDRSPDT

Take `COc1ccc(C2=NN(C3CCN(C(=O)CN4C(=O)CC(C)(C)CC4=O)CC3)C(=O)[C@@H]3CC=CC[C@H]23)cc1OC`: the Stability entry in series [1] is listed as “Stable”. The remaining at 0.5 h, 5 µM in series [2] amounted to 6.7%. Moreover, the 50% inhibitory concentration (IC50) is 0.447 µM in the series on Trypanosoma brucei and 44.7 µM in series [5]. The Ki in series [3] is 0.123 nM; in series [4], 0.0437 µM.
`O=C(CN1C(=O)CC2(CCCCC2)CC1=O)N1CCC(N2N=C(c3ccc(F)c(F)c3)[C@H]3CCCC[C@H]3C2=O)CC1`: the Stability entry in series [1] and in series [2] was “Stable” each time. The IC50 in the series with Trypanosoma brucei is 7.59 µM; in series [5] it was 64.6 µM. The same compound had a Ki in series [4] above 6.92 µM.
Regarding `COc1ccc(C2=NN(C3CCN(c4nc(N)c5sccc5n4)CC3)C(=O)[C@@H]3CC=CC[C@H]23)cc1OC`, the Stability result in series [1] and in series [2] was “Stable” in each case. Moreover, the IC50 with Trypanosoma brucei is 1.78 µM; in series [5], 64.6 µM. The results for the inhibition constant (Ki) in series [3] and in series [4] were 0.676 nM and 0.339 µM, respectively.
With `O=C1[C@@H]2CC=CC[C@@H]2C(c2ccc(F)c(F)c2)=NN1C1CCN(c2ncnc3ccsc23)CC1`, the Stability result in series [1] and in series [2] was “Stable” in each case. For the same compound, the IC50 in the series with Trypanosoma brucei was 13.2 µM; in series [5], 38 µM. This compound also had a Ki in series [4] above 5.62 µM.
Take `CC1(C)CC(=O)N(CC(=O)N2CCC(N3N=C(c4ccc(OC(F)F)c(OC(F)F)c4)[C@H]4CCCC[C@H]4C3=O)CC2)C(=O)C1`: the Stability result in series [1] and in series [2] was “Stable” throughout. In addition, the IC50 was 6.46 µM with Trypanosoma brucei and 64.6 µM in series [5]. This compound showed a Ki in series [4] above 1.58 µM.
As for `COc1ccc(C2=NN(C3CCN(c4nc(N)nc5ccccc45)CC3)C(=O)[C@@H]3CC=CC[C@H]23)cc1OC`, the IC50 in the series on Trypanosoma brucei is 0.813 µM; in series [5] it was 7.76 µM. Besides, the values for the inhibition constant Ki in series [3] and in series [4] were 0.155 nM and 0.0245 µM, respectively.
As for `COc1ccc(C2=NN(C3CCN(C(=O)CN4C(=O)CCC4=O)CC3)C(=O)[C@@H]3CC=CC[C@H]23)cc1OC`, the remaining at 0.5 h, 5 µM worked out at 89% in series [1] (read-out: Stability) and 43% in series [2]. In addition, the values for the IC50 (in the series on Trypanosoma brucei; in series [5]) were 1.86 µM and 64.6 µM, respectively. Moreover, the Ki in series [3] is 0.0617 nM; in series [4], 0.0209 µM.
On to `O=C1[C@@H]2CC=CC[C@@H]2C(c2ccc(OC(F)F)c(OC(F)F)c2)=NN1C1CCN(c2ncnc3ccsc23)CC1`, for which the Stability entry in series [1] and in series [2] was “Stable” in each case. Moreover, the IC50 was 6.76 µM with Trypanosoma brucei and 64.6 µM in series [5]. Moreover, the Ki in series [4] was above 2.14 µM.
For the compound `CC1(C)CC(=O)N(CC(=O)N2CCC(N3N=C(c4ccc(F)cc4)[C@H]4CC=CC[C@H]4C3=O)CC2)C(=O)C1` (relative stereo), the figures for the IC50 (in the series on Trypanosoma brucei; in series [5]) were 64.6 µM and 29.5 µM, respectively. The Ki was 0.12 nM in series [3] and 0.0776 µM in series [4].
With `O=C(CN1C(=O)CC2(CCCCC2)CC1=O)N1CCC(N2N=C(c3ccc(F)c(F)c3)[C@H]3CC=CC[C@H]3C2=O)CC1` (relative stereo), the Stability result in series [1] and in series [2] was “Stable” throughout. In addition, the IC50 in the series with Trypanosoma brucei was 33.1 µM; in series [5] it was 64.6 µM. In addition, in series [4], the Ki is above 4.57 µM.
As for `Nc1nc(N2CCC(N3N=C(c4ccc(F)cc4)[C@H]4CC=CC[C@H]4C3=O)CC2)c2ccsc2n1` (relative stereo), the Stability result in series [1] and in series [2] was “Stable” throughout. In addition, the IC50 in the series on Trypanosoma brucei was 2.09 µM; in series [5], 64.6 µM. The compound further had an inhibition constant (Ki) in series [4] above 9.33 µM.
Turning to `Nc1nc(N2CCC(N3N=C(c4ccc(F)c(F)c4)[C@H]4CC=CC[C@H]4C3=O)CC2)c2ccsc2n1` (relative stereo), the Stability entry in series [1] and in series [2] was “Stable” throughout. Further, the IC50 was 1.91 µM in the series on Trypanosoma brucei and 64.6 µM in series [5]. In addition, in series [4], the Ki was above 8.32 µM.
